# From PubChem BioAssay AID652011 (Sanford-Burnham Center for Chemical Genomics, 2013)
# Several values for one entry are separate records, joined by “and”; a condition that tells them apart may be missing. Equal entries are not always repeated.
# Molecular target: Hypoxia-inducible factor 1-alpha (Homo sapiens) (UniProt Q16665)
# Experiment: HIF reporter inhibition across pancreatic and renal lines – cell-based, luminescence, MIAPaCa-2, 786-0, panel, SAR follow-up (AID 652011)
# Settings: MIAPaCa-2/PANC HIF reporter, luciferase luminescence, desferoxamine, overnight, HIF1a, run 2; at 99 µM (top of the series)
# Procedure, shortened: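 Also added: desferoxamine added before compound. Dosing: compounds from 10 mM and 0.3125 mM stocks, 1% DMSO final. Timing: overnight seeding and compound exposure, 37 °C, 5% CO2, 10-min detection. Detection: luciferase luminescence with One-Glo reagent.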
# Hypoxia-inducible factor 1-alpha (Homo sapiens), sequence (Q16665 whole entry, looked up): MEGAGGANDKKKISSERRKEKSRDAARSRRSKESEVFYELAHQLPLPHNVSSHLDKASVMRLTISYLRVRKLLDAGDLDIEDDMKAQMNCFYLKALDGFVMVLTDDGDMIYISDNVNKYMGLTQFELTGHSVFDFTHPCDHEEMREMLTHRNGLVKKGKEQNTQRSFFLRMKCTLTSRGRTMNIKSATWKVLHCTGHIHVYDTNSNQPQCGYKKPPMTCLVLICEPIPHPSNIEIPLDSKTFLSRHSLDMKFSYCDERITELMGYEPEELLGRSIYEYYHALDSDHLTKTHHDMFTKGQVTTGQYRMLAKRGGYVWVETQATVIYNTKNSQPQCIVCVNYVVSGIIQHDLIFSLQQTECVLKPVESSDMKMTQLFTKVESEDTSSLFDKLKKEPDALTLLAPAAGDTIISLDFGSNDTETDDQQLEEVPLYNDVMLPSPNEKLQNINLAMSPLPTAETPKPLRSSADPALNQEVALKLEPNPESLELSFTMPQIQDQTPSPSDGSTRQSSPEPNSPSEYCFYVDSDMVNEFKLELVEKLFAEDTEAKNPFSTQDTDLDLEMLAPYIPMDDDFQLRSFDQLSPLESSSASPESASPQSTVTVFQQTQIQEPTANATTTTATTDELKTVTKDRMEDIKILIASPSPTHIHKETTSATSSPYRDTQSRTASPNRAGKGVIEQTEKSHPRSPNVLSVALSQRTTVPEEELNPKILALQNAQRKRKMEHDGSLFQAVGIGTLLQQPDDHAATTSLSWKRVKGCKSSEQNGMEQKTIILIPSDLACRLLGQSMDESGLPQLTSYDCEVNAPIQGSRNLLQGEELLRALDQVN
row,SMILES,inhibition
1,CCNC(=O)CCc1nc(-c2ccccc2Cl)no1,-3.81%
2,CC(C)c1ccc(-c2noc(CCC(=O)NC3CC3)n2)cc1,-9.97%
3,CC(C)(C)c1ccc(-c2noc(CCC(=O)NCc3ccco3)n2)cc1,93.7% and 85.5%
4,CC(C)(C)c1ccc(-c2noc(CCC(=O)NCC3CCCO3)n2)cc1 (stereo not given),8.05%
5,CCOc1ccc(-c2noc(CCC(=O)O)n2)cc1,70.3%
6,COc1ccccc1NC(=O)CCc1nc(-c2ccc(C(C)(C)C)cc2)no1,81.3%
7,CNC(=O)CCc1nc(-c2ccc(OC)cc2)no1,-31.5%
8,CCNC(=O)CCc1nc(-c2ccc(CC)cc2)no1,-31.3%
9,CC(C)(C)NC(=O)CCc1nc(-c2ccc(C(C)(C)C)cc2)no1,96.7%
10,CCNC(=O)CCc1nc(-c2ccc(C(C)C)cc2)no1,-15.6%
11,CCCNC(=O)CCc1nc(-c2ccc(C(C)(C)C)cc2)no1,9.39%
12,CCOc1ccc(-c2noc(CCC(=O)NC)n2)cc1,-24%
13,CNC(=O)CCc1nc(-c2ccccc2)no1,-20.8% and 17.9%
14,CC(C)(C)NC(=O)CCc1nc(-c2ccccc2)no1,-36.5%
15,CCCCc1ccc(-c2noc(CCC(=O)NC(C)(C)C)n2)cc1,93%
16,CC(C)NC(=O)CCc1nc(-c2ccc(C(C)(C)C)cc2)no1,26.5%
17,CC(C)c1ccc(-c2noc(CCC(=O)NC(C)(C)C)n2)cc1,38.8%
18,CCc1ccc(-c2noc(CCC(=O)NC(C)CC)n2)cc1 (stereo not given),-24.3%
19,COC(=O)CCc1nc(-c2ccc(C(C)(C)C)cc2)no1,93.8%
20,CC(C)(C)c1ccc(-c2noc(CCC(=O)Nc3ccccc3)n2)cc1,60.5%
21,CC(C)(C)c1ccc(-c2noc(CCC(=O)NC3CCC3)n2)cc1,54.4%
22,CC(C)(C)c1ccc(-c2noc(CCC(=O)N3CCOCC3)n2)cc1,-1.55%
23,CCCCc1ccc(-c2noc(CCC(=O)NC3CC3)n2)cc1,36%
24,COc1cccc(NC(=O)CCc2nc(-c3ccc(C(C)(C)C)cc3)no2)c1,81.2%
25,CNC(=O)CCc1nc(-c2ccc(C)cc2)no1,20.3%
26,CCNC(=O)CCc1nc(-c2ccc(OCC)cc2)no1,-42.2%
27,CCCCc1ccc(-c2noc(CCC(=O)NCC)n2)cc1,17.4%
28,CNC(=O)CCc1nc(-c2ccc(C(C)C)cc2)no1,-35.5%
29,CCNC(=O)CCc1nc(-c2ccccc2)no1,-23.4%
30,CC(C)(C)c1ccc(-c2noc(CCC(=O)Nc3cccnc3)n2)cc1,85.6%
